From ChEMBL document CHEMBL1143052, “Synthesis, antimicrobial, and QSAR studies of substituted benzamides” (2007)

Key:
Aspergillus parasiticus = assay: Antifungal activity against Aspergillus parasiticus MTCC 8189 by serial dilution method; format: functional
How it was run: (§1)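 Broth serial dilution against the fungus in Sabouraud dextrose broth-I.P., run like the antibacterial assay. Compounds came from a DMSO stock, and MIC was determined.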

Escherichia coli = assay: Antibacterial activity against Escherichia coli MTCC 1652 after 24 hrs; format: functional
How it was run: (§2)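 Serial broth dilution in double-strength nutrient broth-I.P. Bacteria were grown for 24 h at 37 °C. A DMSO stock was diluted into 1 mL broth tubes to span 5–0.156, then inoculated with a saline suspension of the organism. Tubes were incubated at 37 °C for 24 h and MIC was read. Extra dilutions of the stock then set the exact MIC.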

Staphylococcus aureus = assay: Antibacterial activity against Staphylococcus aureus MTCC 2901 after 24 hrs
Aspergillus ficuum = assay: Antifungal activity against Aspergillus ficuum MTCC 8184 by serial dilution method; format: functional; how it was run: as §1
Bacillus subtilis = assay: Antibacterial activity against Bacillus subtilis MTCC 2063 after 24 hrs; format: functional; how it was run: as §2

SMILES | -log(1/MIC) (Aspergillus parasiticus) | pMIC, log(1/MIC) (Escherichia coli) | -log(1/MIC) (Staphylococcus aureus) | -log(1/MIC) (Aspergillus ficuum) | pMIC, log(1/MIC) (Bacillus subtilis) | -log(1/MIC) (Escherichia coli)
Cc1ccc(C(=O)Nc2ccc(O)cc2)cc1 | 1.32 | 1.26 | 1.26 | 1.56 | 0.96 | 
O=C(Nc1ccc(O)cc1)c1ccccc1 | 1.24 | 1.23 | 1.23 | 1.53 | 0.93 | 
O=C(Nc1ccccc1O)c1cccc(Cl)c1 | 1.3 | 1.2 | 1.16 | 1.6 | 1.1 | 
O=C(Nc1ccccc1O)c1cc([N+](=O)[O-])cc([N+](=O)[O-])c1 | 1.69 | 1.38 | 1.38 | 1.58 | 1.38 | 
COc1cccc(C(=O)Nc2ccccc2O)c1[N+](=O)[O-] | 1.71 | 1.41 | 1.41 | 1.71 | 1.41 | 
O=C(Nc1ccc(O)cc1)c1cc([N+](=O)[O-])cc([N+](=O)[O-])c1 | 1.69 | 1.38 | 1.38 | 1.69 | 1.38 | 
O=C(Nc1ccccc1O)c1ccc2ccccc2c1O | 1.62 | 1.21 | 1.25 | 1.58 | 1.2 | 
O=C(Nc1ccccc1)c1ccccc1OCc1ccccc1 | 1.69 | 1.3 | 1.39 | 1.69 | 1.3 | 
O=C(Nc1ccc(O)cc1)c1ccccc1Cl | 1.31 | 1.17 | 1.3 | 1.6 | 1 | 
COC(=O)c1cccc(O)c1NC(=O)c1ccccc1OCc1ccccc1 | 1.83 | 1.35 | 1.48 | 1.78 | 1.48 | 
O=C(Nc1ccccc1O)c1c(O)ccc2ccccc12 | 1.35 | 1.29 | 1.23 | 1.65 | 1.35 | 
O=C(O)c1ccccc1O [SALICYLIC ACID] | 3.1 |  |  | 3.1 |  | 
O=C(Nc1ccc(O)cc1)c1ccccc1O [OSALMID] | 1.26 | 1.2 | 1.26 | 1.56 | 0.96 | 
O=C(Nc1ccc(O)cc1)c1c(O)ccc2ccccc12 | 1.65 | 1.35 | 1.23 | 1.65 | 1.35 | 
O=C(O)c1cn(C2CC2)c2cc(N3CCNCC3)c(F)cc2c1=O [CIPROFLOXACIN] |  |  | 3.33 |  | 3.33 | 3.33
O=C(Nc1ccccc1O)c1cc([N+](=O)[O-])ccc1Cl | 1.52 | 1.2 | 1.26 | 1.67 | 1.07 | 
O=C(/C=C/c1ccccc1)Nc1ccc(O)cc1 | 1.58 | 1.16 | 1.28 | 1.58 | 0.98 | 
O=C(Nc1ccccc1O)c1ccccc1O | 1.2 | 1.12 | 1.26 | 1.45 | 0.96 | 
O=C(Nc1ccc(O)cc1)c1ccc2ccccc2c1O | 1.62 | 1.22 | 1.32 | 1.57 | 1.25 | 
O=C(Nc1ccccc1)c1c(O)ccc2ccccc12 | 1.65 | 1.35 | 1.35 | 1.65 | 1.35 | 

Other lines, results leading:

-log(1/MIC) (Aspergillus parasiticus) | pMIC, log(1/MIC) (Escherichia coli) | -log(1/MIC) (Staphylococcus aureus) | -log(1/MIC) (Aspergillus ficuum) | pMIC, log(1/MIC) (Bacillus subtilis) | -log(1/MIC) (Escherichia coli) | SMILES
1.3 | 1.17 | 1.26 | 1.44 | 1.13 |  | O=C(Nc1ccccc1)c1ccc2ccccc2c1O
1.58 | 1.27 | 1.37 | 1.58 | 1.27 |  | O=C(Nc1ccc(O)cc1)c1cc([N+](=O)[O-])ccc1Cl
1.23 | 1.23 | 1.11 | 1.43 | 0.93 |  | O=C(Nc1ccccc1O)c1ccccc1
1.42 | 1.2 | 1.35 | 1.55 | 1.15 |  | O=C(Nc1ccccc1)c1cc([N+](=O)[O-])ccc1Cl
1.3 | 1.26 | 1.16 | 1.56 | 0.96 |  | Cc1cccc(C(=O)Nc2ccccc2O)c1
1.26 | 1.2 | 1.26 | 1.56 | 1.04 |  | Cc1cccc(C(=O)Nc2ccc(O)cc2)c1
1.26 | 1.2 | 1.16 | 1.56 | 0.96 |  | Cc1ccc(C(=O)Nc2ccccc2O)cc1
1.3 | 1.2 | 1.3 | 1.6 | 1 |  | O=C(Nc1ccccc1O)c1ccccc1Cl
1.53 | 1.26 | 1.36 | 1.36 | 1.26 |  | COc1cccc(C(=O)Nc2ccc(O)cc2)c1[N+](=O)[O-]
1.3 | 1.17 | 1.3 | 1.6 | 1 |  | O=C(Nc1ccc(O)cc1)c1cccc(Cl)c1
